Data set [1] can be described thus: Solubility of the compound in water. The format is physicochemical.
The test system of data set [2] is Caenorhabditis elegans. Description: Effect on skn-1 mRNA expression in Caenorhabditis elegans CL4176 at 50 uM by qRT-PCR analysis. The format is functional. The gist of the method: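 CL4176 qRT-PCR of skn-1 or sod-3. RNA extracted with Trizol, EvaGreen qRT-PCR run for 40 cycles (95 °C 5 s, 60 °C 5 s). Normalized to ama-1 by the 2^−ΔΔCt method. Three independent RNA/cDNA preparations, run in triplicate.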
Background: Real-time PCR tracks product formation cycle by cycle.

The target of data set [3] is Amyloid-beta precursor protein (Homo sapiens, UniProt P05067). Description: Inhibition of amyloid beta (1 to 42)-induced paralysis in transgenic Caenorhabditis elegans CL4176 L3 expressing human amyloid beta (1 to 42) assessed as reduction in fluorescence intensity at 50 to 200 uM incubated for 2 days by thiofavin-T based fluorescence microscopic analysis. The note with it: dose microM 50-200, time 2.0 day. The gist of the method:
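CL4176 L3 worms kept on compound plates (50, 100, 200 µM) at 25 °C for 2 days. Stained with ThT (10 µM) for 5 min, held 2 h on NGM without OP50, then mounted on 2% agarose pads. Fluorescence imaged at ex 488/em 500–530 nm, in triplicate with 15–20 worms per group.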

A short description of data set [4]: Inhibition of Zn2+ induced amyloid beta (1 to 42) aggregation assessed as reduction in fibril formation incubated for 24 hrs in presence of Zn2+ by Thioflavin T based fluorometric assay. The gist of the method: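 Aβ42 (20 µM) mixed with compound (0.1–100 µM), with or without Zn2+ (20 µM), in Tris-HCl pH 7.4, incubated at 37 °C for 24 h. ThT (5 µM) added, fluorescence read at ex 450/em 485 nm.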

The subject of data set [5] is Caenorhabditis elegans. Description: Induction of HSP expression in Caenorhabditis elegans. The data set is classed as functional.
A short description of data set [6]: Disaggregation of Zn2+ induced fibrils of amyloid beta (1 to 40) assessed as appearance of small soluble fragments at 0.1 to 100 uM incubated for 24 hrs uranyl acetate staining-based by TEM analysis. The note with it: dose microM 0.1-100, time 24.0 hrs.

Active and inactive are the calls of the source. The calls are words filed in the database; no cut-off is given here.

Amyloid-beta precursor protein, sequence (P05067 whole entry): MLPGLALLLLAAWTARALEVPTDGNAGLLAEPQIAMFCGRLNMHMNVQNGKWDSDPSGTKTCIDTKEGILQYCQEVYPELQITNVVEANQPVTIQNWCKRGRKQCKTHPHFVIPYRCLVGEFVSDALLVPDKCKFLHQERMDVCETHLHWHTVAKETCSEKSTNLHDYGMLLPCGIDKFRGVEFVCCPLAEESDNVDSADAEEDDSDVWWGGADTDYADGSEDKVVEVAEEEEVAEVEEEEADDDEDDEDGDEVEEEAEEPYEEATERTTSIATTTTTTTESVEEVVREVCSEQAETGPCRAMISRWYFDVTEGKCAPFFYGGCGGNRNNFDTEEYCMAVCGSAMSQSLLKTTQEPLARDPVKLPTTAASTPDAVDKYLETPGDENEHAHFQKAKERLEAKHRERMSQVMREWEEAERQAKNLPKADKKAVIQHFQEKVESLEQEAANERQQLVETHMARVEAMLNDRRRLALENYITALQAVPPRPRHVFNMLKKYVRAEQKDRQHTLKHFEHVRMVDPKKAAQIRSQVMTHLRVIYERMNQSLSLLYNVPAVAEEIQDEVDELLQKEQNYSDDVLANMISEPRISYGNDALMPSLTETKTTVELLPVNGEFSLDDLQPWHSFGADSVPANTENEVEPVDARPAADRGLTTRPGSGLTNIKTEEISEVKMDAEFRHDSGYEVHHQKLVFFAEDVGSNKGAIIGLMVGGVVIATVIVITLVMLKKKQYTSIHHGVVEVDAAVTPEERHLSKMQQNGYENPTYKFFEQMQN

`Oc1cc(CN(Cc2ccccn2)Cc2ccccn2)cc(C[P+](c2ccccc2)(c2ccccc2)c2ccccc2)c1.[Br-]`: in data set [1], the solubility entry is given as “Insoluble”. Moreover, the result in data set [2] was inactive. Moreover, the inhibition result in data set [3] is “Active”. Besides, in data set [4], the IC50 amounted to 27.4 µM and the inhibition entry was “Dose-dependent effect”. Also, the outcome in data set [5] was Active. In addition, the result in data set [6] was Active.

A word on the IC50: it is the point on the concentration scale where inhibition reaches its midpoint.

These data come from ChEMBL document CHEMBL4665634, “Inhibiting Aβ toxicity in Alzheimer's disease by a pyridine amine derivative” (Eur J Med Chem, 2019).
